Measurements reported in ChEMBL document CHEMBL4020716, “The synthesis and evaluation of new butadiene derivatives as tubulin polymerization inhibitors” (Bioorg Med Chem, 2017).
Blank lines part the entries; values can stand above or below the molecule they belong to. The source made the active and inactive calls. The rule behind the calls is not given here.

Key:
HeLa [1] = experiment: Antiproliferative activity against human HeLa cells after 48 hrs by MTT assay; assay type: functional, cell-based
Method in brief: (§1)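 Cells in logarithmic growth were seeded at 5 × 10^3 cells/well and left for 24 h, then exposed to a range of compound concentrations for 48 h. MTT (5 mg/mL) was added for 4 h, the formazan was dissolved in DMSO and absorbance read at 570 nm. IC50 is the concentration giving 50% growth inhibition, from at least three independent experiments, mean ± SD. Culture: DMEM, 10% heat-inactivated FBS, penicillin/streptomycin, 37 °C, 5% CO2.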

A2780 = experiment: Antiproliferative activity against human A2780 cells after 48 hrs by MTT assay; assay type: functional, cell-based; settings: A2780, 48 h; method in brief: as §1
MCF7 = experiment: Antiproliferative activity against human MCF7 cells after 48 hrs by MTT assay; assay type: functional, cell-based; settings: MCF7, 48 h; method in brief: as §1
PC-3 = experiment: Antiproliferative activity against human PC3 cells after 48 hrs by MTT assay; assay type: functional, cell-based; settings: PC-3, 48 h; method in brief: as §1
A549 = experiment: Antiproliferative activity against human A549 cells after 48 hrs by MTT assay; assay type: functional, cell-based; settings: A549, 48 h; method in brief: as §1
HeLa [2] = experiment: Induction of morphological changes in human HeLa cells assessed as chromatin condensation at 25 to 100 nM after 24 hrs by Hoechst 33342 staining-based laser scanning confocal microscopic method; assay type: functional, cell-based
HeLa [3] = experiment: Cell cycle arrest in human HeLa cells assessed as accumulation at G2/M phase at 25 nM after 24 hrs by propidium iodide staining-based flow cytometry method (reference value: 19.0%); assay type: functional
HeLa [4] = experiment: Induction of apoptosis in human HeLa cells assessed as necrotic cells at 25 nM after 24 hrs by Annexin-V/FITC/propidium iodide staining-based flow cytometry method (reference value: 0.04%); assay type: functional
HeLa [5] = experiment: Cell cycle arrest in human HeLa cells assessed as accumulation at G2/M phase at 100 nM after 24 hrs by propidium iodide staining-based flow cytometry method (reference value: 19.0%); assay type: functional
HeLa [6] = experiment: Induction of apoptosis in human HeLa cells assessed as early apoptotic cells at 25 nM after 24 hrs by Annexin-V/FITC/propidium iodide staining-based flow cytometry method (reference value: 0.59%); assay type: functional
HeLa [7] = experiment: Induction of apoptosis in human HeLa cells assessed as live cells at 50 nM after 24 hrs by Annexin-V/FITC/propidium iodide staining-based flow cytometry method (reference value: 99.1%); assay type: functional
HeLa [8] = experiment: Cell cycle arrest in human HeLa cells assessed as accumulation at G2/M phase at 50 nM after 24 hrs by propidium iodide staining-based flow cytometry method (reference value: 19.0%); assay type: functional
HeLa [9] = experiment: Induction of apoptosis in human HeLa cells assessed as live cells at 100 nM after 24 hrs by Annexin-V/FITC/propidium iodide staining-based flow cytometry method (reference value: 99.1%); assay type: functional
HeLa [10] = experiment: Induction of apoptosis in human HeLa cells assessed as necrotic cells at 50 nM after 24 hrs by Annexin-V/FITC/propidium iodide staining-based flow cytometry method (reference value: 0.04%); assay type: functional
HeLa [11] = experiment: Induction of apoptosis in human HeLa cells assessed as early apoptotic cells at 50 nM after 24 hrs by Annexin-V/FITC/propidium iodide staining-based flow cytometry method (reference value: 0.59%); assay type: functional
HeLa [12] = experiment: Induction of apoptosis in human HeLa cells assessed as necrotic cells at 100 nM after 24 hrs by Annexin-V/FITC/propidium iodide staining-based flow cytometry method (reference value: 0.04%); assay type: functional
HeLa [13] = experiment: Induction of apoptosis in human HeLa cells assessed as late apoptotic cells at 50 nM after 24 hrs by Annexin-V/FITC/propidium iodide staining-based flow cytometry method (reference value: 0.26%); assay type: functional
HeLa [14] = experiment: Induction of apoptosis in human HeLa cells after 24 hrs by Annexin-V/FITC/propidium iodide staining-based flow cytometry method; assay type: functional, cell-based
HeLa [15] = experiment: Induction of apoptosis in human HeLa cells assessed as early apoptotic cells at 100 nM after 24 hrs by Annexin-V/FITC/propidium iodide staining-based flow cytometry method (reference value: 0.59%); assay type: functional
HeLa [16] = experiment: Cell cycle arrest in human HeLa cells assessed as accumulation at G2/M phase after 24 hrs by propidium iodide staining-based flow cytometry method; assay type: functional
HeLa [17] = experiment: Induction of apoptosis in human HeLa cells assessed as late apoptotic cells at 25 nM after 24 hrs by Annexin-V/FITC/propidium iodide staining-based flow cytometry method (reference value: 0.26%); assay type: functional
HeLa [18] = experiment: Induction of morphological changes in human HeLa cells assessed as microtubule shrinking at 25 to 100 nM after 24 hrs by Hoechst 33342 staining-based laser scanning confocal microscopic method; assay type: functional, cell-based
HeLa [19] = experiment: Induction of apoptosis in human HeLa cells assessed as late apoptotic cells at 100 nM after 24 hrs by Annexin-V/FITC/propidium iodide staining-based flow cytometry method (reference value: 0.26%); assay type: functional
HeLa [20] = experiment: Induction of morphological changes in human HeLa cells assessed as membrane blebbing at 25 to 100 nM after 24 hrs by Hoechst 33342 staining-based laser scanning confocal microscopic method; assay type: functional, cell-based
[21] = Inhibition of porcine brain tubulin polymerization preincubated for 1 min followed by addition of tubulin measured every 60 s for 90 min by DAPI staining-based fluorescence assay; set-up: species or system Sus scrofa
HeLa [22] = experiment: Induction of apoptosis in human HeLa cells assessed as live cells at 25 nM after 24 hrs by Annexin-V/FITC/propidium iodide staining-based flow cytometry method (reference value: 99.1%); assay type: functional

Structure (SMILES): C=C(/C(C)=C/c1ccc(OC)c(F)c1)c1cc(OC)c(OC)c(OC)c1
IC50 (HeLa [1]): 483 nM | IC50 (A2780): 561 nM | IC50 (MCF7): 412 nM | IC50 (PC-3): 354 nM | IC50 (A549): 219 nM

Structure (SMILES): C=C(/C=C/c1ccc(OC)c(N)c1)c1cc(OC)c(OC)c(OC)c1
IC50 (HeLa [1]): 234 nM | IC50 (A2780): 582 nM | IC50 (MCF7): 786 nM | IC50 (PC-3): 560 nM | IC50 (A549): 137 nM

Structure (SMILES): CC=C(/C=C/c1ccc(OC)c(N)c1)c1cc(OC)c(OC)c(OC)c1
IC50 (HeLa [1]): 217 nM | IC50 (A2780): 137 nM | IC50 (MCF7): 247 nM | IC50 (PC-3): 319 nM | IC50 (A549): 247 nM

Structure (SMILES): C=C(/C(C)=C/c1ccc(OC)c(N)c1)c1cc(OC)c(OC)c(OC)c1
IC50 (HeLa [1]): 286 nM | IC50 (A2780): 279 nM | IC50 (MCF7): 356 nM | IC50 (PC-3): 457 nM | IC50 (A549): 269 nM

Structure (SMILES): C=C(/C=C/c1ccc(OC)c(O)c1)c1cc(OC)c(OC)c(OC)c1
IC50 (HeLa [1]): 320 nM | IC50 (A2780): 457 nM | IC50 (MCF7): 569 nM | IC50 (PC-3): 423 nM | IC50 (A549): 286 nM

Structure (SMILES): CCC=C(/C=C/c1ccc(OC)c(N)c1)c1cc(OC)c(OC)c(OC)c1
IC50 (HeLa [1]): 314 nM | IC50 (A2780): 248 nM | IC50 (MCF7): 486 nM | IC50 (PC-3): 285 nM | IC50 (A549): 398 nM

Structure (SMILES): C=C(/C(C)=C/c1ccc(OC)cc1)c1cc(OC)c(OC)c(OC)c1
IC50 (HeLa [1]): 495 nM | IC50 (A2780): 839 nM | IC50 (MCF7): 965 nM | IC50 (PC-3): 487 nM | IC50 (A549): 356 nM

Structure (SMILES): CO/C=C(\C=C\c1ccc(OC)c(O)c1)c1cc(OC)c(OC)c(OC)c1
IC50 (HeLa [1]): 5630 nM | IC50 (A2780): 2220 nM | IC50 (MCF7): 3260 nM | IC50 (PC-3): 5320 nM | IC50 (A549): 1600 nM

The next lines start with results.

IC50 (HeLa [1]): 563 nM | IC50 (A2780): 505 nM | IC50 (MCF7): 604 nM | IC50 (PC-3): 789 nM | IC50 (A549): 637 nM
Structure (SMILES): CC=C(/C(C)=C/c1ccc(OC)c(O)c1)c1cc(OC)c(OC)c(OC)c1

IC50 (HeLa [1]): 60 nM | IC50 (A2780): 64 nM | IC50 (MCF7): 89 nM | IC50 (PC-3): 61 nM | IC50 (A549): 56 nM | IC50 [21]: 1010 nM
Structure (SMILES): C=C(/C(C)=C/c1ccc(OC)c(O)c1)c1cc(OC)c(OC)c(OC)c1
Activity (HeLa [2]): Active | Activity (HeLa [3]): 30% | Activity (HeLa [4]): 1.56% | Activity (HeLa [5]): 72% | Activity (HeLa [6]): 16% | Activity (HeLa [7]): 62.7% | Activity (HeLa [8]): 43% | Activity (HeLa [9]): 56.7% | Activity (HeLa [10]): 1.77% | Activity (HeLa [11]): 29.8% | Activity (HeLa [12]): 1.91% | Activity (HeLa [13]): 5.8% | Activity (HeLa [14]): Dose-dependent effect | Activity (HeLa [15]): 36.6% | Activity (HeLa [16]): Dose-dependent effect | Activity (HeLa [17]): 3.32% | Activity (HeLa [18]): Active | Activity (HeLa [19]): 4.77% | Activity (HeLa [20]): Active | Activity (HeLa [22]): 79.1%

IC50 (HeLa [1]): 3120 nM | IC50 (A2780): 2930 nM | IC50 (MCF7): 3970 nM | IC50 (PC-3): 4510 nM | IC50 (A549): 2460 nM
Structure (SMILES): CCCC=C(/C(C)=C/c1ccc(OC)c(O)c1)c1cc(OC)c(OC)c(OC)c1

IC50 (HeLa [1]): 3120 nM | IC50 (A2780): 5290 nM | IC50 (MCF7): 8240 nM | IC50 (PC-3): 4230 nM | IC50 (A549): 2020 nM
Structure (SMILES): CCC=C(/C(C)=C/c1ccc(OC)c(O)c1)c1cc(OC)c(OC)c(OC)c1

IC50 (HeLa [1]): 5 nM | IC50 (A2780): 3 nM | IC50 (MCF7): 5 nM | IC50 (PC-3): 9 nM | IC50 (A549): 4 nM
Structure (SMILES): COc1ccc(/C=C(\C)C(=O)c2cc(OC)c(OC)c(OC)c2)cc1O
